Compound activity: PubChem BioAssay, NMMLSC
In the library only some 2.3% were active in any assay of this set; here they are far more common.
Arrestin-AP2 inh: blocks beta-arrestin peptide binding to AP2 adaptin; FITC-arrestin peptide / GST-AP2 beads, flow cytometry; AP2 beta2 appendage carries R879A mutation; inhibition, % at 10 µM; 0.31% of 340,000 active;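 active = inhibition above a set limit, near 3 SD of compounds lacking own fluorescence, cut at about 54% in these data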;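 also: plate controls were DMSO wells for no effect and 5 µM unlabelled arrestin peptide for full effect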
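System: GST-AP2 R879A glutathione beads. Medium: PBS with 0.05% Tween 20 and 0.1% BSA. Also added: FITC-arrestin peptide, 50 nM. Incubation: 12 min plus 1 h, RT. Measured by: high-throughput flow cytometry of beads, ex 488, em 535 nm. Evaluation: percent drop in bead-associated FITC signal.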
MEKK2 mut-MEK5: signal of MEK5 binding to mutant human MEKK2 PB1 domain; AID 1530; 0.35% of 290,000 active; percent response, % at 10 µM; bead flow cytometry, Alexa488-MEK5 binding to MEKK2 mutant; in the data active = percent response above about 24%, passing the limit was not always enough
MEKK2wt PB1 HTS: raises or lowers MEK5 binding to wildtype human MEKK2 PB1 domain. binding response (% of control), % at 10 µM. bead flow cytometry, Alexa488-MEK5 binding to MEKK2 WT; actives lie on both sides. 1.1% of 290,000 active; in the data active = binding response below about 67% or above about 130%
MEKK3 PB1 HTS: modulators (inhibitors or enhancers) of MEK5 binding to human MEKK3 PB1 domain. bead-based flow cytometry, Alexa488-MEK5 binding to MEKK3; actives lie on both sides; 0 = blocked by unlabeled MEK5, 100 = vehicle. binding response (% of control), % at 10 µM. 1.4% of 290,000 active. AID 1529;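 active = binding response more than 3 SD above or below the average of its plate-row segment, actives on both sides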;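 also: Alexa488 bead fluorescence after subtracting the streptavidin-only scavenger bead signal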
Target sequence (Q99759 whole entry, looked up, the tested form may be a part): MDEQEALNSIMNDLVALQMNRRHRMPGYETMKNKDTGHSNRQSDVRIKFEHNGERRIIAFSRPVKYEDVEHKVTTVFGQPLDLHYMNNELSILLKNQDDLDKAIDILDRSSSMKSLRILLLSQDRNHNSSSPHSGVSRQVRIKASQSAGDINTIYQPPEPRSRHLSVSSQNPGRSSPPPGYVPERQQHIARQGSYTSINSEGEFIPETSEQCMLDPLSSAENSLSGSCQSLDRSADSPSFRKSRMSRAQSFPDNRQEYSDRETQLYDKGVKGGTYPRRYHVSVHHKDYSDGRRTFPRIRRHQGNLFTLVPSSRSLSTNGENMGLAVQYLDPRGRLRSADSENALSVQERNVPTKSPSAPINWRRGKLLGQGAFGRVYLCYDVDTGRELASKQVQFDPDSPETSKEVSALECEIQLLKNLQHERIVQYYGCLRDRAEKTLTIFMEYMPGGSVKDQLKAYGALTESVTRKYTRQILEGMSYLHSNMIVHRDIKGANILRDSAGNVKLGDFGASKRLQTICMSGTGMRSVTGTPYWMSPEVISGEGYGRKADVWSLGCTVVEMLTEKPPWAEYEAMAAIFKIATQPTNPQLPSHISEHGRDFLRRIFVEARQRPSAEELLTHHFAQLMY
MEKK2wt confirm: raises or lowers MEK5 binding to wildtype human MEKK2, retest. bead flow cytometry, Alexa488-MEK5 binding to MEKK2 WT; actives lie on both sides. binding response (% of control), % at 10 µM. shares compounds with MEKK3 PB1 HTS. 2.4% of 5,900 active. AID 1892; in the data active = binding response below about 16% or above about 210%; inactive = in between
MEKK2mut confirm: signal of MEK5 binding to mutant human MEKK2, retest. percent response, % at 10 µM. AID 1893. bead flow cytometry, Alexa488-MEK5 binding to MEKK2 mutant. shares compounds with MEKK3 PB1 HTS. 2% of 5,900 active; in the data active = percent response mostly above about 71%, no sharp cut-off; inactive = mostly below about 38%;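 also: higher means compound restores mutant binding toward wildtype level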
MEKK3-MEK5 inh: MEKK3-MEK5 PB1 inhibition, single concentration confirmation | 1.8% of 5,900 active | bead flow cytometry, Alexa488-MEK5 binding to MEKK3; stronger effect = lower value | shares compounds with MEKK3 PB1 HTS | binding response (% of control), % at 10 µM;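 active = binding response below 72% of control, or above a set upper limit, though filed actives all read lower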;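 also: 100% = DMSO only wells and 0% = binding blocked by excess unlabeled MEK5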
An asterisk follows results filed as active; . = no result shown; [ ] = remark or other dose.

SMILES	Arrestin-AP2 inh	MEKK2 mut-MEK5	MEKK2wt PB1 HTS	MEKK3 PB1 HTS	MEKK2wt confirm	MEKK2mut confirm	MEKK3-MEK5 inh
O=C(NCc1nc2ccccc2[nH]1)C1=C[C@H](C2CC2)C[C@H](OCCCCO)O1	22	-3	94	79*[inhibitor]	96	0	103
COC(=O)CCCC1=CC2=C(c3ccccc3)C(=O)C(C)(OC(=O)C3CCCC3)C(=O)C2=CN1C1CC1 (configuration not stated)	23	1	155*	122	103	0	102
O=C(N=C1c2ccccc2CN1c1ccc(F)c(F)c1)c1cccnc1	6	-1	101	107	.	.	.
O=C1CCCC2=C1C(c1ccc(Cl)cc1)n1c(s/c(=C\c3ccc4ccncc4c3)c1=O)=N2 (configuration not stated)	0	-1	81	141*	93	-1	100
CC(C)NC(=O)[C@H]1N2C(=O)c3ccccc3C2SC1(C)C (some centres not stated)	-20	1	102	102	.	.	.
CN1CCN(c2ccc(C(F)(F)F)cc2NC(=O)Nc2ccccc2)CC1	9	18	150*	109	159	39	110
CC(=O)c1cccc(N(C(=O)c2ccco2)C(C(=O)NC2CCCC2)c2cccs2)c1 (configuration not stated)	6	4	92	98	.	.	.
CCN(C[C@H]1N[C@@](CC)(C(=O)OC)[C@H]2C(=O)N(C)C(=O)[C@@H]12)C(=O)COC	2	.	.	.	.	.	.
CCOC(=O)C1CCN(C(=O)Cc2ccc(OC)c(OC)c2)CC1	4	-11	91	81*[inhibitor]	103	0	104
Fc1ccc(-n2c(-c3cccs3)nc3nc4ccccc4nc32)cc1	-21	0	100	134*	99	0	100
COc1ccc(Nc2cc(C)nc3c(C)cccc23)cc1OC	5	26*	116	111	109	6	105
O=C(NCc1ccccc1)N1CCOCC1	15	-3	100	97	.	.	.
O=C(Nc1ccc(F)c(Cl)c1)Nc1cnccn1	17	-6	94	95	.	.	.
O=C(Nc1cnccn1)Nc1ccccc1Cl	2	-3	100	99	.	.	.
CC(Oc1ccc(C(=O)NCCc2ccccc2)cc1)C(=O)O (configuration not stated)	6	-1	99	106	.	.	.
O=C(/C=C/c1ccccc1Cl)OCC(=O)N1CCCC1	-11	.	.	.	.	.	.
Cc1c(Cl)ccc2c(C(=O)NCCCn3nccc3C)cc(-c3ccccn3)nc12	30	-6	98	95	.	.	.
Cc1cc(C(=O)COC(=O)Cc2n[nH]c(=O)c3ccccc23)c(C)n1-c1cccc(C(F)(F)F)c1	-9	1	104	136*	103	-2	101
O=C(NCCc1ccc(Cl)cc1)c1ccc(S(=O)(=O)N2CCCC2)cc1	-13	.	.	.	.	.	.
Cc1ccc(-c2nc(C(=O)NCCCN3CCOCC3)cc3c2[nH]c2ccccc23)cc1	5	21	142*	101	156	41	108
Cc1ccc(S(=O)(=O)N2[C@@H](c3ccc(Br)cc3)C(C(=O)O)=CC[C@H]2c2ccc3c(c2)OCO3)cc1	-4	.	.	.	.	.	.
CC(C)(C)c1ccccc1OCCOCCN1CCCCCC1	5	37	164*	106	138	17	107
NC(=O)c1ncn([C@@H]2O[C@H](CNCc3cccc(OC4CCCC4)c3)[C@@H](O)[C@H]2O)n1	2	.	.	.	.	.	.
Cc1ccc(OCC(O)Cn2c(=N)n(Cc3ccccc3)c3ccccc32)cc1 (configuration not stated)	3	6	140*	106	120	8	99
CC(C)Oc1ccc(CNC(=O)CC(c2ccccc2)c2cc(Cl)ccc2O)cc1 (configuration not stated)	-3	-2	91	92	.	.	.
SMILES	Arrestin-AP2 inh	MEKK2 mut-MEK5	MEKK2wt PB1 HTS	MEKK3 PB1 HTS	MEKK2wt confirm	MEKK2mut confirm	MEKK3-MEK5 inh
COc1cc(C(=O)OCC2CC(c3ccccc3)=NO2)cc(OC)c1OC (configuration not stated)	11	280*	93	101	100	0	104
Cc1nc2sccn2c(=O)c1S(=O)(=O)N1CCN(c2ccccc2)CC1	-9	-1	99	101	.	.	.
COc1cc(OC)c2c(-c3ccccc3)cc(=O)oc2c1C(CCN1CCOCC1)c1ccc(N(C)C)cc1 (configuration not stated)	-13	.	.	.	.	.	.
Cc1cc(N2CCCCC2)nc(SCc2ccc(C#N)cc2)n1	16	4	115	122*	85	0	91
CC(CNC(=O)CC(C)(C)C)NC(=O)CC(C)(C)C (configuration not stated)	5	7	102	123*	94	0	102
COc1ccc(CCN2CCCn3c2nc2c3c(=O)[nH]c(=O)n2C)cc1OC	9	14	105	106	.	.	.
Nc1cc2nc[nH]c2cc1N	6	-23	41*[inhibitor]	31*[inhibitor]	76	-18	69*
c1ccc(COc2ccc(OCCCNC3CCCC3)cc2)cc1	13	10	140*	108	127	17	101
COc1ccc(CNC(=S)Nc2cccc(C)c2C)cc1	5	-11	82	78*[inhibitor]	98	-1	101
CC(OC(=O)CCCN=C1NS(=O)(=O)c2ccccc21)C(=O)Nc1ccc(F)c(F)c1F (configuration not stated)	-9	.	.	.	.	.	.
CCOc1cc(N2CCOCC2)c(OCC)cc1NC(=O)CN1CCCC1	-1	1	108	132*	101	-1	99
CCC(=O)N(C)CCc1cc2c(c(OC)c1/C=N/NC(=O)c1ccc(Br)cc1)OCO2	-4	0	99	131*	67	-10	85
COCC(C)n1c(C)cc(C(=O)COC(=O)CNC(=O)c2ccccc2)c1C (configuration not stated)	-4	0	106	131*	102	4	101
O=C(NN1CCN(Cc2ccccc2Cl)CC1)c1ccc(Br)cc1	7	0	102	100	.	.	.
C/C(N)=C(/C#N)C(=O)COC(=O)c1ccncc1	-5	6	113	135*	104	2	104
Cc1ccc2[nH]c(C)c(/C=N/Nc3nc4ccccc4s3)c2c1	2	5	138*	96	117	-2	96
CC(C)(C)N=C1SCC(C)(/C=N/O)S1 (configuration not stated)	-3	2	104	100	.	.	.
Oc1ccc(O)c(-c2cnns2)c1	17	0	105	132*	111	6	107
